# Assay results from ChEMBL document CHEMBL1123730, “Synthesis and pharmacological evaluation of a new class of 2-(2-aminothiazol-4-yl)-2-hydrazonoacetamido cephalosporins” (J Med Chem, 1987).
# Columns and labels:
# [1] = Distribution (50 mg/kg) was determined in kidney 120 min after intramuscular administration; format: ADME, organism-based; conditions: im, read-out: Tissue distribution
# In short: (§1)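 Wistar rats (200-250 g, groups of five) given 50 mg/kg in sterile water iv or im; killed at set times, lung, liver and kidney homogenized in 0.1 M pH 7.3 phosphate buffer (tissue:buffer 1:5). Drug assayed by agar diffusion on Nutrient Agar with E. coli ATCC 10536 (37 °C, 18 h); standards in phosphate buffer; detection limit 0.5 μg/mL; mean ± SEM.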
# [2] = Distribution (50 mg/kg) was determined in kidney 120 min after intravenous administration; format: ADME, organism-based; conditions: in vivo, 2 h; in short: as §1
# [3] = Distribution (50 mg/kg) was determined in kidney 15 min after intramuscular administration; format: ADME, organism-based; conditions: im, read-out: Tissue distribution; in short: as §1
# [4] = Distribution (50 mg/kg) was determined in kidney 15 min after intravenous administration; format: ADME, organism-based; conditions: read-out: Tissue distribution; in short: as §1
# [5] = Distribution (50 mg/kg) was determined in kidney 30 min after intravenous administration; format: ADME, organism-based; conditions: read-out: Tissue distribution; in short: as §1
# [6] = Distribution (50 mg/kg) was determined in kidney 5 min after intravenous administration; format: ADME, organism-based; conditions: read-out: Tissue distribution; in short: as §1
# [7] = Distribution (50 mg/kg) was determined in kidney 60 min after intramuscular administration; format: ADME, organism-based; conditions: im, read-out: Tissue distribution; in short: as §1
# [8] = Distribution (50 mg/kg) was determined in liver 120 min after intramuscular administration; format: ADME, organism-based; conditions: im, read-out: Tissue distribution; in short: as §1
# [9] = Distribution (50 mg/kg) was determined in liver 120 min after intravenous administration; format: ADME, organism-based; conditions: read-out: Tissue distribution; in short: as §1
# [10] = Distribution (50 mg/kg) was determined in liver 5 min after intramuscular administration; format: ADME, organism-based; conditions: in vivo, im; in short: as §1
# [11] = Distribution (50 mg/kg) was determined in liver 5 min after intravenous administration; format: ADME, organism-based; conditions: read-out: Tissue distribution; in short: as §1
# [12] = Distribution (50 mg/kg) was determined in liver 60 min after intramuscular administration; format: ADME, organism-based; conditions: im, read-out: Tissue distribution; in short: as §1
# [13] = Distribution (50 mg/kg) was determined in lung 120 min after intravenous administration; format: ADME, organism-based; conditions: in vivo, 2 h; in short: as §1
# [14] = Distribution (50 mg/kg) was determined in lung 15 min after intramuscular administration; format: ADME, organism-based; conditions: im, read-out: Tissue distribution; in short: as §1
# [15] = Distribution (50 mg/kg) was determined in lung 15 min after intravenous administration; format: ADME, organism-based; conditions: read-out: Tissue distribution; in short: as §1
# [16] = Distribution (50 mg/kg) was determined in lung 30 min after intramuscular administration; format: ADME, organism-based; conditions: im, read-out: Tissue distribution; in short: as §1
# [17] = Distribution (50 mg/kg) was determined in lung 60 min after intramuscular administration; format: ADME, organism-based; conditions: im, read-out: Tissue distribution; in short: as §1
# [18] = Serum level was determined at 15 min after an intravenous administration of 50 mg/kg in rats; format: ADME, organism-based; design: dose 50 mg/kg, route intravenous; conditions: rat, read-out: Serum level
# In short: (§2)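 Dose 50 mg/kg in sterile water, iv or im, to Wistar rats 200-250 g, five per time point; killed at set intervals, blood centrifuged for serum. Antibiotic measured by agar diffusion on Nutrient Agar with E. coli ATCC 10536 (37 °C, 18 h), standards diluted in serum; detection limit 1 μg/mL. Mean ± SEM of five rats.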
# [19] = Serum level was determined at 15 min after intramuscular administration of 50 mg/kg in rats; format: ADME, organism-based; design: dose 50 mg/kg, route intramuscular; conditions: rat, im, read-out: Serum level; in short: as §2
# [20] = Serum level was determined at 30 min after an intravenous administration of 50 mg/kg in rats; format: ADME, organism-based; design: dose 50 mg/kg, route intravenous; conditions: rat, read-out: Serum level; in short: as §2
# [21] = Serum level was determined at 5 min after an intravenous administration of 50 mg/kg in rats; format: ADME, organism-based; design: dose 50 mg/kg, route intravenous; conditions: rat, read-out: Serum level; in short: as §2
# [22] = Serum level was determined at 5 min after intramuscular administration of 50 mg/kg in rats; format: ADME, organism-based; design: dose 50 mg/kg, route intramuscular; conditions: rat, im, read-out: Serum level; in short: as §2
# [23] = Serum level was determined at 60 min after an intravenous administration of 50 mg/kg in rats; format: ADME, organism-based; design: dose 50 mg/kg, route intravenous; conditions: rat, read-out: Serum level; in short: as §2
# [24] = Serum level was determined at 120 min after an intravenous administration of 50 mg/kg in rats; format: ADME, organism-based; design: dose 50 mg/kg, route intravenous; conditions: rat, read-out: Serum level; in short: as §2
# [25] = Serum level was determined at 120 min after intramuscular administration of 50 mg/kg in rats; format: ADME, organism-based; design: dose 50 mg/kg, route intramuscular; conditions: rat, im, read-out: Serum level; in short: as §2
# [26] = Half-life administered, intravenously; format: ADME, organism-based; conditions: in vivo, iv
# In short: (§3)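 Wistar rats (200-250 g, groups of five) given 50 mg/kg in sterile water iv or im; killed at 5-360 min, serum separated. Levels by agar diffusion bioassay, E. coli ATCC 10536 test organism, 37 °C 18 h, standards in serum (detection limit 1 μg/mL); elimination half-life derived from serum time course.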
# [27] = tested on: Alcaligenes; assay: Geometrical average of minimum bactericidal concentration was determined in isosensitest broth against Alcaligenes; format: functional
# [28] = tested on: Escherichia coli; assay: Geometrical average of minimum bactericidal concentration was determined in isosensitest broth against Escherichia coli; format: functional
# [29] = tested on: Escherichia coli; assay: Geometrical average of minimum inhibitory concentration was determined in isosensitest broth against Escherichia coli; format: functional
# [30] = tested on: Escherichia coli; assay: Minimum inhibitory concentration against Escherichia coli ISM strain; format: functional
# [31] = tested on: Enterobacter; assay: Geometrical average of minimum bactericidal concentration was determined in isosensitest broth against Enterobacter; format: functional
# [32] = tested on: Enterobacter; assay: Geometrical average of minimum inhibitory concentration was determined in isosensitest broth against Enterobacter; format: functional
# [33] = tested on: Klebsiella; assay: Geometrical average of minimum bactericidal concentration was determined in isosensitest broth against Klebsiella; format: functional
# [34] = tested on: Klebsiella pneumoniae; assay: Minimum inhibitory concentration against Klebsiella pneumoniae 102; format: functional
# [35] = tested on: Neisseria perflava; assay: Geometrical average of minimum inhibitory concentration was determined in isosensitest broth against Neisseria perfl.; format: functional
# [36] = tested on: Pseudomonas; assay: Geometrical average of minimum inhibitory concentration was determined in isosensitest broth against Pseudomonas; format: functional
# [37] = tested on: Proteus; assay: Geometrical average of minimum bactericidal concentration was determined in isosensitest broth against Proteus; format: functional, Proteus sp.
# [38] = tested on: Proteus; assay: Geometrical average of minimum inhibitory concentration was determined in isosensitest broth against Proteus; format: functional, Proteus sp.
# [39] = tested on: Salmonella; assay: Geometrical average of minimum inhibitory concentration was determined in isosensitest broth against Salmonella; format: functional
# [40] = tested on: Streptococcus; assay: Geometrical average of minimum inhibitory concentration was determined in isosensitest broth against Streptococcus; format: functional
# [41] = tested on: Staphylococcus aureus; assay: Geometrical average of minimum inhibitory concentration was determined in isosensitest broth against Staphylococcus (P); format: functional
# [42] = tested on: Serratia; assay: Geometrical average of minimum inhibitory concentration was determined in isosensitest broth against Serratia; format: functional
# [43] = tested on: Staphylococcus; assay: Geometrical average of minimum bactericidal concentration was determined in isosensitest broth against Staphylococcus (10); format: functional
# [44] = tested on: Staphylococcus; assay: Geometrical average of minimum bactericidal concentration was determined in isosensitest broth against Staphylococcus (P); format: functional
# [45] = tested on: Serratia; assay: Geometrical average of minimum bactericidal concentration was determined in isosensitest broth against Serratia; format: functional
# [46] = Geometrical average of minimum inhibitory concentration was determined in isosensitest broth against gram-positive strains.; format: functional
# [47] = Geometrical average of minimum inhibitory concentration was determined in isosensitest broth against gram-negative strains.; format: functional
# [48] = Half-life administered, intramuscularly; format: ADME; conditions: im; in short: as §3
# [49] = Distribution (50 mg/kg) was determined in liver 30 min after intramuscular administration; format: ADME, organism-based; conditions: im, read-out: Tissue distribution; in short: as §1
# [50] = tested on: Salmonella typhimurium; assay: Minimum inhibitory concentration against Salmonella Typhimurium T.O was determined; format: functional, Salmonella enterica subsp. enterica serovar Typhimurium; conditions: Salmonella enterica
# [51] = tested on: Klebsiella pneumoniae; assay: In vivo protective dose was determined in infected swiss mice (120/strain) infected ip with Klebsiella pneumoniae 102 with an inoculum size-0.5 mL of 10 E5 CFU/mL of suspension. Activity in range of 10.47-22.94
smiles,measurement,setting,value
Cn1nnnc1SCC1=C(C(=O)O)N2C(=O)[C@@H](NC(=O)/C(=N/N)c3csc(N)n3)[C@H]2SC1,concentration at 2 h,[1],10200 ng/g
same,Tissue distribution,[2],Undetectable
same,concentration at 0.25 h,[3],25100 ng/g
same,concentration at 0.25 h,[4],50600 ng/g
same,concentration at 0.5 h,[5],19600 ng/g
same,concentration at 5 min,[6],107000 ng/g
same,concentration at 1 h,[7],22900 ng/g
same,concentration at 2 h,[8],5270 ng/g
same,concentration at 2 h,[9],≤ 5000 ng/g
same,Tissue distribution,[10],Undetectable
same,concentration at 5 min,[11],43200 ng/g
same,concentration at 1 h,[12],15100 ng/g
same,Tissue distribution,[13],Undetectable
same,concentration at 0.25 h,[14],10700 ng/g
same,concentration at 0.25 h,[15],17500 ng/g
same,concentration at 0.5 h,[16],12200 ng/g
same,concentration at 1 h,[17],7660 ng/g
same,concentration at 0.25 h,[18],137 µg/mL
same,concentration at 0.25 h,[19],86.2 µg/mL
same,concentration at 0.5 h,[20],87.2 µg/mL
same,concentration at 5 min,[21],231 µg/mL
same,concentration at 5 min,[22],34.6 µg/mL
same,concentration at 1 h,[23],52.5 µg/mL
same,concentration at 2 h,[24],20.5 µg/mL
same,concentration at 2 h,[25],32.9 µg/mL
same,half-life,[26],45 min
same,MBC,[27],12.5 µg/mL
same,MBC,[28],1.01 µg/mL
same,MIC,[29],0.6 µg/mL
same,MIC,[30],1.1 µg/mL
same,MBC,[31],3.12 µg/mL
same,MIC,[32],1.96 µg/mL
same,MBC,[33],2.78 µg/mL
same,MIC,[34],1.56 µg/mL
same,MIC,[35],< 0.09 µg/mL
same,MIC,[36],> 100 µg/mL
same,MBC,[37],2.45 µg/mL
same,MIC,[38],1.08 µg/mL
same,MIC,[39],0.86 µg/mL
same,MIC,[40],25 µg/mL
same,MIC,[41],35.3 µg/mL
same,MIC,[42],1.75 µg/mL
same,MBC,[43],11.3 µg/mL
same,MBC,[44],50 µg/mL
same,MBC,[45],3.12 µg/mL
same,MIC,[46],4.95 µg/mL
same,MIC,[47],1.74 µg/mL
same,half-life,[48],69 min
same,concentration at 0.5 h,[49],22100 ng/g
same,MIC,[50],1.1 µg/mL
same,ED50,[51],15.5 mg/kg
